Assay [1] in a line: Displacement of [3H]-paroxetine from SERT in rabbit cortical membrane. The format is cell membranes, Oryctolagus cuniculus. The procedure, abridged: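 Competition against [3H]paroxetine (Kd 56.00 pM) on rabbit frontal cortex membranes, in duplicate, at least seven test concentrations from ethanol stocks diluted in Tris-HCl saline buffer; filtration and scintillation counting; Ki calculated by Cheng-Prusoff, mean ± s.e.m. of three independent experiments.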
Background: Displacement assays read how much labelled ligand stays bound in the presence of the test substance.

Assay [2] can be described thus: Displacement of [3H]-Nisoxetine from NET in rabbit cortical membrane. The format is cell membranes, Oryctolagus cuniculus.
Assay [3] can be described thus: Displacement of [3H]-WIN 35,428 from DAT in rabbit striatal membrane. In kind it is cell membranes, Oryctolagus cuniculus, Striatum. In a few lines: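 Rabbit striatal membranes (0.2 mg protein) in 50 mM Tris-HCl pH 7.4, 120 mM NaCl, 5 mM KCl with 0.5–2 nM [3H]WIN 35,428 (Kd 6.1 nM), 2 h at 4 °C; dopamine defines nonspecific binding; filtration over polyethylenimine-soaked GF/C filters, scintillation counting; ≥7 concentrations; Ki via Cheng-Prusoff, mean ± s.e.m. of three experiments in duplicate.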

Assay [4] is filed under the species Oryctolagus cuniculus. Put plainly: Ratio of Ki for NET in rabbit cortical membrane to Ki for SERT in rabbit cortical membrane. In kind it is cell membranes. In a few lines: (§1)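 Ratio of the radioligand-binding Ki values from rabbit membranes: DAT ([3H]WIN 35,428, striatum) or NET ([3H]nisoxetine, cortex) Ki divided by SERT ([3H]paroxetine, cortex) Ki.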
Assay [5] is filed under the species Oryctolagus cuniculus. Nature of the assay: Ratio of Ki for DAT in rabbit striatal membrane to Ki for SERT in rabbit cortical membrane. In kind it is cell membranes. The procedure, abridged: as §1

This note sets out measurements from ChEMBL document CHEMBL1687872, “Synthesis, molecular docking and binding studies of selective serotonin transporter inhibitors” (Eur J Med Chem, 2011).

SMILES strings stand for the structures.

As usually defined, the Ki is a dissociation constant, usually derived from enzyme kinetics or from competition with a known ligand. In the case of `Fc1ccc(CO/N=C2/CNCCC2c2ccc(C(F)(F)F)cc2)cc1` (configuration not stated), the Ki in assay [1] was 96.8 nM; in assay [2], 9300 nM; in assay [3], more than 100000 nM. Moreover, the Ratio Ki in the assay listed under Oryctolagus cuniculus [4] is 96; in the assay listed under Oryctolagus cuniculus [5] it was more than 1000.
As to `Fc1ccc(CO/N=C2/CNCCC2c2ccc(F)cc2)cc1` (racemic), the values for the Ki in assay [1], in assay [2] and in assay [3] were 28.7 nM, 13400 nM and 9460 nM, respectively. Also, the Ratio Ki in the assay listed under Oryctolagus cuniculus [4] came to 466; in the assay filed under Oryctolagus cuniculus [5], 329.
Consider `Fc1ccc(CO/N=C2\CNCCC2c2ccc(F)cc2)cc1` (racemic), for which the figures for the Ki in assay [1] and in assay [3] were 306 nM and 3190 nM, respectively. Also, the Ratio Ki in the assay listed under Oryctolagus cuniculus [5] was found to be 10.
As to `Fc1ccc(C2CCNC/C2=N/OCc2ccc(C(F)(F)F)cc2)cc1` (racemic), the results for the Ki in assay [1], in assay [2] and in assay [3] were 98.4 nM, 19500 nM and more than 100000 nM, respectively. Moreover, the Ratio Ki in the assay listed under Oryctolagus cuniculus [4] is 198; in the assay filed under Oryctolagus cuniculus [5], more than 1000.
`Fc1ccc(C2CCNC/C2=N\OCc2ccc(C(F)(F)F)cc2)cc1` (racemic): the Ki in assay [1] worked out at 139 nM; in assay [3], 6200 nM. The Ratio Ki in the assay listed under Oryctolagus cuniculus [5] came to 45.
Take `Fc1ccc(C2CCNC/C2=N/OCc2ccccc2Cl)cc1` (racemic): the results for the Ki in assay [1], in assay [2] and in assay [3] were 22.6 nM, 11200 nM and 12900 nM, respectively. Besides, the Ratio Ki in the assay filed under Oryctolagus cuniculus [4] came to 496; in the assay filed under Oryctolagus cuniculus [5], 571.
As to `Fc1ccc(C2CCNC/C2=N\OCc2ccccc2Cl)cc1` (racemic), the values for the inhibition constant Ki in assay [1] and in assay [3] were 81.1 nM and 3800 nM, respectively. Moreover, in the assay filed under Oryctolagus cuniculus [5], the Ratio Ki came to 47.
With `Fc1ccc(CO/N=C2\CNCCC2c2ccc(C(F)(F)F)cc2)cc1` (racemic), the Ki in assay [1] turned out to be 396 nM; in assay [3], 2800 nM. For the same compound, in the assay filed under Oryctolagus cuniculus [5], the Ratio Ki is 7.
Take `FC(F)(F)c1ccc(C2CCNC/C2=N/OCc2ccccc2Cl)cc1` (racemic): the Ki in assay [1] was 10.3 nM; in assay [2] it was 10000 nM; in assay [3], more than 100000 nM. Moreover, the Ratio Ki in the assay filed under Oryctolagus cuniculus [4] is 972; in the assay listed under Oryctolagus cuniculus [5] it was more than 9000.
On to `FC(F)(F)c1ccc(C2CCNC/C2=N\OCc2ccccc2Cl)cc1` (racemic), for which the Ki in assay [1] is 96.6 nM; in assay [3] it was 4200 nM. Besides, the Ratio Ki in the assay filed under Oryctolagus cuniculus [5] was 43.
As to `CNCCC(Oc1ccccc1OC)c1ccccc1` (configuration not stated) [NISOXETINE], the Ki in assay [2] is 3.5 nM.
Regarding `Fc1ccc([C@@H]2CCNC[C@H]2COc2ccc3c(c2)OCO3)cc1` [PAROXETINE], the Ki in assay [1] turned out to be 0.31 nM; in assay [2], 80 nM; in assay [3], 769 nM. The results for the Ratio Ki in the assay listed under Oryctolagus cuniculus [4] and in the assay filed under Oryctolagus cuniculus [5] were 258 and 2480, respectively.
Turning to `CNCC[C@@H](Oc1ccc(C(F)(F)F)cc1)c1ccccc1` [R-FLUOXETINE], the results for the Ki in assay [1], in assay [2] and in assay [3] were 5.8 nM, 609 nM and 4000 nM, respectively. Moreover, the Ratio Ki was 105 in the assay listed under Oryctolagus cuniculus [4] and 670 in the assay filed under Oryctolagus cuniculus [5].
Consider `Fc1ccc(C(OCCN2CCN(CCCc3ccccc3)CC2)c2ccc(F)cc2)cc1` [VANOXERINE], for which the Ki in assay [3] was 1.5 nM.
